In the library only some 5.8% were active in any assay of this set; here they are far more common.
T cruzi growth-1 – inhibitors of T. cruzi proliferation; T. cruzi beta-gal in NIH3T3, GalScreen luminescence, 90 h; inhibition, % at 8.34 µM; 77,000 tested, 5.9% active;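 active = mean inhibition above about 93%, with at least 55% of replicates each passing it, limit read from the data, passing the limit was not always enough; inconclusive = only one of those two conditions holds; inactive = neither condition holds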
Pf Dd2 inh – inhibitors of Plasmodium falciparum Dd2 growth | P. falciparum Dd2 growth, SYBR Green, 72 h; hits give low values | activity change, % at 10 µM | 94,000 tested, 2.3% active; in the data active = activity change below about -80%; inconclusive = no clear call, values can overlap the other calls
IDH1 R132H inh – IDH1 R132H (human) inhibition. O75874. IDH1 R132H reductase, diaphorase/resazurin fluorescence, 60 min. inhibition, % at 10 µM. 70,000 tested, 0.18% active. AID 624101; in the data active = inhibition above about 34%; inconclusive = no clear call, values can overlap the other calls; inactive = below about 11%
GASC1 inh – inhibitors of human demethylase GASC-1 KDM4C | Q9H3R0 | GST-KDM4C 2-372, H3K9me3 peptide, LANCE TR-FRET | inhibition, % at 12.5 µM | 96,000 tested, 0.15% active;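 active = mean replicate inhibition above about 25%, with at least 55% of replicates also reaching it, limit read from the data, passing the limit was not always enough; inconclusive = only one of those two conditions met; inactive = neither condition met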
Target sequence (Q9H3R0 2-372 limits assumed): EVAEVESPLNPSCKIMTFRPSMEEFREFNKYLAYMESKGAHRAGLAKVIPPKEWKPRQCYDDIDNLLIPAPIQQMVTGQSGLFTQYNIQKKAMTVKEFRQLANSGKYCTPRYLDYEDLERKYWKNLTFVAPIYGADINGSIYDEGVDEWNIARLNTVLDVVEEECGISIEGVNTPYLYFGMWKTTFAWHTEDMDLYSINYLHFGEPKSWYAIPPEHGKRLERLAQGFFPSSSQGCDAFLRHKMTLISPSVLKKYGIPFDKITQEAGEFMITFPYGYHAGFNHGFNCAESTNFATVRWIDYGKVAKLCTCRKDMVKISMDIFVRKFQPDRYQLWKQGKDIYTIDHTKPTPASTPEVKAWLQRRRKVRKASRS
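System: N-terminal GST-fused human GASC-1 (KDM4C) fragment, residues 2-372; amount: enzyme final amount 10 nM; incubation: reaction 30 min RT, detection step 1 h RT; medium: HEPES buffer, pH 7.5, plus ascorbate; technique: LANCE TR-FRET, Eu antibody, ULight-streptavidin, EDTA, ex 340 nm, em 618/671 nm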
T cruzi growth-2 – blocks T. cruzi growth in NIH3T3 host cells. inhibition, % at 8.35 µM. 5,600 tested, 72% active. AID 651739. shares compounds with T cruzi growth-1. T. cruzi beta-gal in NIH3T3, GalScreen luminescence, 90 h;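 active = mean replicate inhibition above about 95% and at least 55% of replicates individually reaching it, limit read from the data; inconclusive = only one of the two criteria is met; inactive = neither criterion is met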
T cruzi growth-3 – Trypanosoma cruzi proliferation inhibition | shares compounds with T cruzi growth-1 | T. cruzi beta-gal in NIH3T3, GalScreen luminescence, 90 h | inhibition, % at 2.09 µM | 5,600 tested, 21% active;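 active = mean inhibition above about 95%, with at least 55% of replicates also reaching it, limit read from the data; inconclusive = meets just one of the two conditions; inactive = meets neither condition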
3T3 cytotox – NIH/3T3 (mouse) viability loss; shares compounds with T cruzi growth-1; NIH/3T3 viability, CellTiter-Glo ATP luminescence, 90 h; cytotoxicity (signal decrease), % at 8.35 µM; 5,600 tested, 14% active;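 active = mean signal decrease across replicates above about 35% based on untreated-well scatter, with enough replicates individually passing, limit read from the data; inconclusive = no rule stated though some were filed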
NIH3T3 tox 2 – cytotoxicity in mouse NIH/3T3 fibroblasts. shares compounds with T cruzi growth-1. NIH/3T3 viability, CellTiter-Glo ATP luminescence, 90 h. inhibition, % at 24.9 µM. 5,600 tested, 56% active. AID 651744;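 active = mean loss of cell viability signal at or above a set limit, and enough replicates individually reaching it; inconclusive = meets only the mean limit or only the replicate share; inactive = meets neither condition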
Hits are given with their value; i = inactive; ? = inconclusive; nt = no result given; ! = not confirmed by another sample.

SMILES | T cruzi growth-1 | Pf Dd2 inh | IDH1 R132H inh | GASC1 inh | T cruzi growth-2 | T cruzi growth-3 | 3T3 cytotox | NIH3T3 tox 2
CO[C@H]1CN(C)C(=O)c2cc(NC(=O)CC(F)(F)F)ccc2OC[C@@H](C)N(C(=O)C2CC2)C[C@H]1C | nt | i | nt | i | nt | nt | nt | nt
C[C@@H]1CN([C@@H](C)CO)C(=O)c2cc(NS(C)(=O)=O)ccc2O[C@@H]1CN(C)CC1CC1 | nt | nt | nt | i | nt | nt | nt | nt
O=S(=O)(c1ccccc1)N1CCCCN2[C@H](CO)[C@@H](c3ccc(C#Cc4cccnc4)cc3)[C@H]2C1 | ? | i | nt | nt | 109.9 | i | i | 78.7
O=C(C[C@@H]1CC[C@@H]2[C@H](COC[C@@H](O)CN2Cc2nccs2)O1)N1CCC(Cc2ccccc2)CC1 | 165 | nt | nt | i | i | i | i | i
Cc1noc(C)c1S(=O)(=O)N(C)C[C@@H]1Oc2ccc(NC(=O)Cn3cnnn3)cc2CC(=O)N([C@H](C)CO)C[C@@H]1C | i | i | i | i | nt | nt | nt | nt
Cc1c(C(=O)N(C)C)sc(NC(=O)c2cc(-c3ccccn3)nc3ccc(Cl)cc23)c1C#N | nt | nt | i | nt | nt | nt | nt | nt
O=S(=O)(c1ccccc1F)N1CCCCN2[C@H](CO)[C@H](c3ccc(-c4cccnc4)cc3)[C@H]2C1 | ? | i | nt | i | i | i | i | ?
C[C@H](CO)N1C[C@H](C)[C@H](CN(C)C(=O)Nc2ccc3c(c2)OCO3)Oc2ccc(NC(=O)c3ccncc3)cc2CC1=O | i | i | i | i | nt | nt | nt | nt
COCC#Cc1ccc2c(c1)O[C@@H](CN(C)CC1CCCCC1)[C@H](C)CN([C@@H](C)CO)S2(=O)=O | ? | i | i | i | 103 | i | ? | 105
CN(C)C(=O)C[C@@H]1CC[C@@H]2[C@H](COC[C@H](O)CN2S(=O)(=O)c2ccccc2Cl)O1 | i | i | nt | i | nt | nt | nt | nt
CO[C@H]1CN(C)C(=O)c2cc(NC(=O)Nc3ccccc3F)ccc2OC[C@@H](C)N(C)C[C@H]1C | i | i | i | i | nt | nt | nt | nt
Cc1ccc(S(=O)(=O)Nc2ccc3c(c2)C(=O)N([C@H](C)CO)C[C@H](C)[C@H](CN(C)C(=O)Nc2ccc(C(F)(F)F)cc2)OCCCC[C@H](C)O3)cc1 | 101 | i | nt | i | 101 | 116 | i | i
Cc1noc(C)c1NC(=O)Nc1ccc2c(c1)C(=O)N([C@@H](C)CO)C[C@H](C)[C@H](CN(C)C(=O)Nc1ccc(C(F)(F)F)cc1)OCCCC[C@H](C)O2 | 109.7 | i | i | i | 96.2 | i | i | i
CO[C@H](CN(C)S(=O)(=O)c1cccc(Cl)c1)[C@H](C)CN([C@H](C)CO)S(=O)(=O)c1cccc(Cl)c1 | 101.0 | i | i | i | 113.3 | i | ? | 60.0
C[C@H]1CN([C@@H](C)CO)C(=O)c2cc(NS(=O)(=O)c3ccc(Cl)cc3)ccc2O[C@@H]1CN(C)Cc1ccccc1 | i | i | i | i | nt | nt | nt | nt
CO[C@H]1CN(C)C(=O)c2cc(NS(C)(=O)=O)ccc2OC[C@@H](C)N(C(=O)C2CCC2)C[C@H]1C | i | i | i | i | nt | nt | nt | nt
COc1ccc(CN(C)C[C@@H]2OCCCC[C@@H](C)Oc3ccc(NC(=O)Nc4cccc5ccccc45)cc3C(=O)N([C@@H](C)CO)C[C@H]2C)cc1 | i | i | i | i | nt | nt | nt | nt
C[C@H](CO)N1C[C@H](C)[C@@H](CN(C)S(=O)(=O)c2ccc(Cl)cc2)Oc2c(NC(=O)Nc3ccc(C(F)(F)F)cc3)cccc2C1=O | ? | i | i | nt | i | 111 | 46 | 105
CCCC#Cc1ccc2c(c1)O[C@H](CN(C)S(=O)(=O)c1cccc(F)c1)[C@H](C)CN([C@H](C)CO)S2(=O)=O | 122 | i | i | i | 103 | 108 | i | 75
C[C@@H]1CN([C@H](C)CO)C(=O)c2cc(NC(=O)Cc3ccccc3)ccc2O[C@@H](C)CCCCO[C@H]1CN(C)C(=O)Nc1ccc2c(c1)OCO2 | i | i | i | i | nt | nt | nt | nt
N#C[C@H]1[C@H](c2ccc(C#Cc3ccc(F)cc3)cc2)[C@@H](CO)N1C(=O)C1CCC1 | i | i | nt | i | nt | nt | nt | nt
CC(C)CC#Cc1ccc2c(c1)O[C@H](CN(C)Cc1cncnc1)[C@@H](C)CN([C@H](C)CO)S2(=O)=O | 103 | i | i | i | i | 106 | 47 | 61
C[C@@H]1CN([C@H](C)CO)C(=O)c2cccc(NC(=O)c3ccc(-c4nccs4)cc3)c2O[C@@H]1CN(C)Cc1ccc(C(F)(F)F)cc1 | i | i | i | i | nt | nt | nt | nt
C[C@H]1CCCCO[C@@H](CN(C)S(=O)(=O)c2cccs2)[C@@H](C)CN([C@@H](C)CO)C(=O)c2cc(NC(=O)Nc3ccc(F)cc3)ccc2O1 | 98.5 | i | i | i | 108.8 | i | i | 27.3
O=C(C[C@@H]1CC[C@H]2[C@@H](COC[C@H](O)CN2Cc2nccs2)O1)NCc1ccc(Cl)cc1 | i | i | nt | i | nt | nt | nt | nt
SMILES | T cruzi growth-1 | Pf Dd2 inh | IDH1 R132H inh | GASC1 inh | T cruzi growth-2 | T cruzi growth-3 | 3T3 cytotox | NIH3T3 tox 2
Cc1ccc(-c2ccc3c(c2)O[C@H](CN(C)Cc2ccccc2)[C@H](C)CN([C@H](C)CO)S3(=O)=O)cc1 | 120.5 | i | i | i | i | 110.1 | i | 106.3
Cc1cccc(-c2ccc([C@@H]3[C@@H](CO)N4CCCCN(C(=O)c5cccnc5)C[C@H]34)cc2)c1 | ? | i | nt | i | i | i | i | 30
CC(C)CC#Cc1cnc2c(c1)C(=O)N([C@@H](C)CO)C[C@@H](C)[C@@H](CN(C)C(=O)C1CCCCC1)O2 | i | i | i | i | nt | nt | nt | nt
O=C(CN1CCOCC1)N1CCCCN2[C@H](C1)[C@@H](c1ccc(C#Cc3ccccc3F)cc1)[C@@H]2CO | i | i | nt | i | nt | nt | nt | nt
C[C@@H]1CN([C@H](C)CO)C(=O)c2ccccc2-c2ccccc2CO[C@H]1CN(C)S(=O)(=O)c1ccc(C(F)(F)F)cc1 | 96 | i | nt | i | ? | i | i | i
C[C@@H]1CN([C@H](C)CO)C(=O)Cc2cc(NC(=O)Nc3ccc4c(c3)OCO4)ccc2O[C@H]1CN(C)Cc1ccc(Oc2ccccc2)cc1 | ? | i | i | i | 113 | i | i | 31
CN(C)C(=O)c1cccc(-c2ccc3c(c2)[C@H]2[C@H](CCN2C(=O)C2CC2)[C@@H](CO)N3)c1 | 112 | -94 | nt | i | i | i | i | i
CC(C)CC#Cc1ccc2c(c1)O[C@@H](CN(C)Cc1ccncc1)[C@@H](C)CN([C@@H](C)CO)S2(=O)=O | 122.0 | i | i | i | 108.6 | i | i | 108.5
CCCNC(=O)N(C)C[C@H]1Oc2cc(-c3cccnc3)ccc2S(=O)(=O)N([C@H](C)CO)C[C@H]1C | i | i | i | i | nt | nt | nt | nt

Source: PubChem BioAssay
